Measured values reported in ChEMBL document CHEMBL4190329, “Design, Synthesis, and Biological Evaluation of the First c-Met/HDAC Inhibitors Based on Pyridazinone Derivatives” (ACS Med Chem Lett, 2017).
Calls of active or inactive are those of the source. No cut-off for these calls is given here.

Key:
Histone deacetylase 1 [1] = molecular target: T1, Histone deacetylase 1 (Homo sapiens, UniProt Q13547); assay: Inhibition of recombinant human full length HDAC1 expressed in baculovirus infected Sf9 insect cells using biotinylated lysine 9 acetylated histone H3 (1 to 21 residues) as substrate incubated for 5 mins followed by substrate addition measured after 60 mins by HTRF assay
[2] = molecular target: T2, Hepatocyte growth factor receptor (Homo sapiens, UniProt P08581); assay: Inhibition of recombinant human His-tagged c-Met cytoplasmic domain (956 to 1390 residues) expressed in baculovirus expression system using poly (Glu,Tyr)4:1 as substrate after 60 mins by spectrophotometric analysis
EBC-1 = assay: Antiproliferative activity against human EBC1 cells after 72 hrs by SRB assay; format: functional, cell-based; conditions: EBC-1, 72 h
HCT-116 = assay: Antiproliferative activity against human HCT116 cells after 72 hrs by SRB assay; format: functional, cell-based; conditions: HCT-116, 72 h
[3] = molecular target: T3, Protein deacetylase HDAC6 (Homo sapiens) (UniProt Q9UBN7); assay: Inhibition of HDAC6 in human EBC1 cells assessed as […] in acetyl alpha-tubulin level at Lys40 at 0.01 to 10 uM after 24 hrs by Western blot analysis; format: cell-based
T3 sequence (whole entry): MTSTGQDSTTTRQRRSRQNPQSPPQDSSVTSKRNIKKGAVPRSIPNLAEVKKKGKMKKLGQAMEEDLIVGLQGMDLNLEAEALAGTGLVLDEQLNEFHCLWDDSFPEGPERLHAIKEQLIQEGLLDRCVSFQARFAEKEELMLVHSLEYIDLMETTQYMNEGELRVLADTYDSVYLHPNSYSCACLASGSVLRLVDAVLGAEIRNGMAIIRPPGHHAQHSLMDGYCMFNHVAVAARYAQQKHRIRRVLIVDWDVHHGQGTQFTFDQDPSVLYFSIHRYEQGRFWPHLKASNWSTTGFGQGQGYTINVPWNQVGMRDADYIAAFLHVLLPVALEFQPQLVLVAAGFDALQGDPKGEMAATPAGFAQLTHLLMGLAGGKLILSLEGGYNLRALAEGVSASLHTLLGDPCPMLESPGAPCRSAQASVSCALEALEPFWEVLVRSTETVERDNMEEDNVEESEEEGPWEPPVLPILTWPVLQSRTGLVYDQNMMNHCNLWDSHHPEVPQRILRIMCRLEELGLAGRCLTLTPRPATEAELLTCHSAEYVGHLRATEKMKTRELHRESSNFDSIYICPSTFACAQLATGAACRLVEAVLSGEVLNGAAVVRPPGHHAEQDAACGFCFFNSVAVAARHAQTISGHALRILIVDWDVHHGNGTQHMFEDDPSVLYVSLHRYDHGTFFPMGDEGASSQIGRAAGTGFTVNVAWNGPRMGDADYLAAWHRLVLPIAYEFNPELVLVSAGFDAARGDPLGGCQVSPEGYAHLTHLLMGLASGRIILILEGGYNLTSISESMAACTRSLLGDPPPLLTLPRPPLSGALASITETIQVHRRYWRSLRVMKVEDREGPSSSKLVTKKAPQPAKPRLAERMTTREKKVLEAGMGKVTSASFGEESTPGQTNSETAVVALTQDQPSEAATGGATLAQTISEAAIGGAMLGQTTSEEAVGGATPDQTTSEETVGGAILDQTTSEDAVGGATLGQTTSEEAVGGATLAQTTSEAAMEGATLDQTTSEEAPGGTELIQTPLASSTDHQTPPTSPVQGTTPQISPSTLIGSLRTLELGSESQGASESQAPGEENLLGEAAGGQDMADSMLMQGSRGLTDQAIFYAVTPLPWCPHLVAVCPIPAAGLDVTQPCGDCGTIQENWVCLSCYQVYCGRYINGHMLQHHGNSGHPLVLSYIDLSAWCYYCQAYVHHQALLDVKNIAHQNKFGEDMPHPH

Histone deacetylase 1 [4] = molecular target: T1, Histone deacetylase 1; assay: Inhibition of HDAC1 in human EBC1 cells assessed as increase in p21 levels at 0.01 to 10 uM after 24 hrs by Western blot analysis; format: cell-based
Method in brief: (§1)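 Intact EBC-1 cells were treated with the compound at several concentrations for 24 h. Protein levels were then read by immunoblotting with specific antibodies.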

[5] = molecular target: T2, Hepatocyte growth factor receptor; assay: Inhibition of c-MET in human EBC1 cells assessed as decrease in Akt phosphorylation at Ser473 residues after 24 hrs by Western blot analysis; format: cell-based; method in brief: as §1
Histone deacetylase 1 [6] = molecular target: T1, Histone deacetylase 1; assay: Potency index, ratio of chidamide IC50 to compound IC50 for recombinant human full length HDAC1 expressed in baculovirus infected Sf9 insect cells
Histone deacetylase 1 [7] = molecular target: T1, Histone deacetylase 1; assay: Inhibition of HDAC1 in human EBC1 cells assessed as increase in acetyl-Histone H3 levels at Lys9/Lys14 residues at 0.01 to 10 uM after 24 hrs by Western blot analysis; format: cell-based; method in brief: as §1
[8] = molecular target: T2, Hepatocyte growth factor receptor; assay: Inhibition of phosphorylation of c-MET at Tyr1234/1235 residues in human EBC1 cells after 24 hrs by Western blot analysis; format: cell-based; method in brief: as §1
[9] = molecular target: T2, Hepatocyte growth factor receptor; assay: Inhibition of c-MET in human EBC1 cells assessed as decrease in Erk1/2 phosphorylation at Thr202/Tyr204 residues after 24 hrs by Western blot analysis; format: cell-based; method in brief: as §1

T1 sequence (Q13547 whole entry, the tested form may be a part): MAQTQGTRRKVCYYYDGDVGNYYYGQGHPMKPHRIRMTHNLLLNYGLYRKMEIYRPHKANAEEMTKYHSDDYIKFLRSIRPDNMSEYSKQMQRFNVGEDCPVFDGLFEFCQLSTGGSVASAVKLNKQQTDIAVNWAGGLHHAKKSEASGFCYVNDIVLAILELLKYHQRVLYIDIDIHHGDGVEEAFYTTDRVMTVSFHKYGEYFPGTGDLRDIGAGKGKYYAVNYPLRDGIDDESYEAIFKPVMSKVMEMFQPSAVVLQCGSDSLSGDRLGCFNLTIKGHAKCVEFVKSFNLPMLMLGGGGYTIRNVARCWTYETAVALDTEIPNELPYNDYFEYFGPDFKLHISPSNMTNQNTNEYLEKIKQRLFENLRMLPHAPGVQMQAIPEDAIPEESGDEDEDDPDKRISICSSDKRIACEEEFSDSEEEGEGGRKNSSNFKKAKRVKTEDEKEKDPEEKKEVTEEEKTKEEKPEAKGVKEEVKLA
T2 sequence (P08581 whole entry, the tested form may be a part): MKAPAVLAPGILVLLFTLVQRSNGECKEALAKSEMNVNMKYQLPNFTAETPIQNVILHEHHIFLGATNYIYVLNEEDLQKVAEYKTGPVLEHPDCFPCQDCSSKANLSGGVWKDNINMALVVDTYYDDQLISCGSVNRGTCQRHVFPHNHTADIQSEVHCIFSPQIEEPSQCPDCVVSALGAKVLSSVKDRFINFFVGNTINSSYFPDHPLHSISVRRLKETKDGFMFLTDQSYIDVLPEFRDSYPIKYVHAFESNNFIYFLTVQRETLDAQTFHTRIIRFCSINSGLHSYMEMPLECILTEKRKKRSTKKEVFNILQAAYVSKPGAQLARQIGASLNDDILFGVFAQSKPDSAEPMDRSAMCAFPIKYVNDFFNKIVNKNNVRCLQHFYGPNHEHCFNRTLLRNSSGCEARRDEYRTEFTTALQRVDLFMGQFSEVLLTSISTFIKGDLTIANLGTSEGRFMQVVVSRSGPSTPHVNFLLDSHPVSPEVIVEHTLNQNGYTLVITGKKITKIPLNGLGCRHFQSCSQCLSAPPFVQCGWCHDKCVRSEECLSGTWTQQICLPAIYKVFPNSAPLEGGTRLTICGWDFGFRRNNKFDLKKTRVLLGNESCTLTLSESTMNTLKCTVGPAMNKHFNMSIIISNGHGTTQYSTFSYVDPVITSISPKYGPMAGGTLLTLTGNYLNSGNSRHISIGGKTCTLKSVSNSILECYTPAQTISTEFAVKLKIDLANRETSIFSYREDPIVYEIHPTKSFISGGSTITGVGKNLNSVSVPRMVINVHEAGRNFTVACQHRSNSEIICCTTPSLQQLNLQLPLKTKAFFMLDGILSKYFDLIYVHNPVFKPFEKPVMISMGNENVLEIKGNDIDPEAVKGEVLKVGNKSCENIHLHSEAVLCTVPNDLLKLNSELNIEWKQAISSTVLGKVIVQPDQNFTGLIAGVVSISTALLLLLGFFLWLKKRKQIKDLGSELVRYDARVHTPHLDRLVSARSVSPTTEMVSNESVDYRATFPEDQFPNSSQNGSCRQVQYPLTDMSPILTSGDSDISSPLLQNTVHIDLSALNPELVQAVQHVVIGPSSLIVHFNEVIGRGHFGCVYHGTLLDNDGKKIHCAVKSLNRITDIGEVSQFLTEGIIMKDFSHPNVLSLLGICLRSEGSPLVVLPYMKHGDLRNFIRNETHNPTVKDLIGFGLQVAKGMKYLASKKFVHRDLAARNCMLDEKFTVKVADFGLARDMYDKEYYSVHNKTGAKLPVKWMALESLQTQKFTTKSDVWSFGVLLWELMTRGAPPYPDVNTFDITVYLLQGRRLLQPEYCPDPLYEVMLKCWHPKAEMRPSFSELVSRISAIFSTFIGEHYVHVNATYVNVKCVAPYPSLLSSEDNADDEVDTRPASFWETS

Cn1cc(-c2ccc(=O)n(CCOc3ccnc4cc(OCCCCCCC(=O)NO)ccc34)n2)cn1
IC50 (Histone deacetylase 1 [1]): 18 nM
IC50 [2]: 0.54 nM
IC50 (EBC-1): 210 nM
IC50 (HCT-116): > 10000 nM

Cn1cc(-c2ccc(=O)n(CCOc3ccnc4cc(OCCCCC(=O)NO)ccc34)n2)cn1
IC50 (Histone deacetylase 1 [1]): > 1000 nM
IC50 [2]: 0.96 nM
IC50 (EBC-1): 370 nM
IC50 (HCT-116): > 10000 nM

Cn1cc(-c2ccc(=O)n(CCOc3ccnc4cc(OCc5ccc(/C=C/C(=O)Nc6ccccc6N)cc5)ccc34)n2)cn1
IC50 (Histone deacetylase 1 [1]): > 1000 nM
IC50 [2]: 1.1 nM
IC50 (EBC-1): 490 nM
IC50 (HCT-116): > 10000 nM

Nc1cc(F)ccc1NC(=O)c1ccc(CNC(=O)/C=C/c2cccnc2)cc1 [TUCIDINOSTAT]
IC50 (EBC-1): 2900 nM
IC50 (HCT-116): 7800 nM

Cn1cc(-c2ccc(=O)n(CCOc3ccnc4cc(C(=O)Nc5ccccc5N)ccc34)n2)cn1
IC50 (Histone deacetylase 1 [1]): > 1000 nM
IC50 [2]: 37 nM
IC50 (EBC-1): > 10000 nM
IC50 (HCT-116): > 10000 nM

Cn1cc(-c2ccc(=O)n(CCOc3ccnc4cc(OCCCCCS)ccc34)n2)cn1
IC50 (Histone deacetylase 1 [1]): 329 nM
IC50 [2]: 1.5 nM
IC50 (EBC-1): 640 nM
IC50 (HCT-116): > 10000 nM

Cn1cc(-c2ccc(=O)n(CCOc3ccnc4cc(-c5ccc(C(=O)Nc6ccccc6N)s5)ccc34)n2)cn1
IC50 (Histone deacetylase 1 [1]): 467 nM
IC50 [2]: 1.3 nM
IC50 (EBC-1): 120 nM
IC50 (HCT-116): > 10000 nM

Cn1cc(-c2ccc(=O)n(CCOc3ccnc4cc(OCCCC(=O)NO)ccc34)n2)cn1
IC50 (Histone deacetylase 1 [1]): > 1000 nM
IC50 [2]: 1 nM
IC50 (EBC-1): 870 nM
IC50 (HCT-116): > 10000 nM

Cn1cc(-c2ccc(=O)n(CCOc3ccnc4cc(OCc5ccc(/C=C/C(=O)Nc6ccccc6N)nc5)ccc34)n2)cn1
IC50 (Histone deacetylase 1 [1]): 625 nM
IC50 [2]: 0.63 nM
IC50 (EBC-1): 46 nM
IC50 (HCT-116): 7900 nM

Cn1cc(-c2ccc(=O)n(CCOc3ccnc4cc(OCc5ccc(CCC(=O)Nc6ccccc6N)cc5)ccc34)n2)cn1
IC50 (Histone deacetylase 1 [1]): > 1000 nM
IC50 [2]: 5.1 nM
IC50 (EBC-1): 210 nM
IC50 (HCT-116): > 10000 nM

Cn1cc(-c2ccc(=O)n(CCOc3ccnc4cc(OCCCCCC(=O)Nc5ccccc5N)ccc34)n2)cn1
IC50 (Histone deacetylase 1 [1]): 221 nM
IC50 [2]: 0.96 nM
IC50 (EBC-1): 370 nM
IC50 (HCT-116): 7000 nM

Cn1cc(-c2ccc(=O)n(CCOc3ccnc4cc(OCCCCCC(=O)NO)ccc34)n2)cn1
IC50 (Histone deacetylase 1 [1]): 216 nM
IC50 [2]: 0.73 nM
IC50 (EBC-1): 460 nM
IC50 (HCT-116): > 10000 nM

Cn1cc(-c2ccc(=O)n(CCOc3ccnc4cc(OCCCOc5ccc(C(=O)Nc6ccccc6N)nc5)ccc34)n2)cn1
inhibition [3]: inactive
inhibition (Histone deacetylase 1 [4]): Active
inhibition [5]: Dose-dependent effect
IC50 (Histone deacetylase 1 [1]): 38 nM
IC50 [2]: 0.71 nM
IC50 (EBC-1): 58 nM
Ratio IC50 (Histone deacetylase 1 [6]): 4
inhibition (Histone deacetylase 1 [7]): Active
IC50 (HCT-116): 1300 nM
inhibition [8]: Dose-dependent effect
inhibition [9]: Dose-dependent effect

Cn1cc(-c2ccc(=O)n(CCOc3ccnc4cc(OCc5ccc(C(=O)Nc6ccccc6N)cc5)ccc34)n2)cn1
IC50 (Histone deacetylase 1 [1]): 156 nM
IC50 [2]: 0.44 nM
IC50 (EBC-1): 42 nM
IC50 (HCT-116): 1800 nM

O=c1ccc(-n2ccc3ccc(F)cc32)nn1CCOc1ccnc2cc(OCCCN3CCOCC3)ccc12
IC50 (Histone deacetylase 1 [1]): > 1000 nM
IC50 [2]: 0.84 nM
IC50 (EBC-1): 60 nM
IC50 (HCT-116): > 10000 nM

Cn1cc(-c2ccc(=O)n(CCOc3ccnc4cc(Nc5ccc(C(=O)Nc6ccccc6N)nc5)ccc34)n2)cn1
IC50 (Histone deacetylase 1 [1]): 129 nM
IC50 [2]: 3.7 nM
IC50 (EBC-1): 450 nM
IC50 (HCT-116): > 10000 nM

CC(=O)CCCCCOc1ccc2c(OCCn3nc(-c4cnn(C)c4)ccc3=O)ccnc2c1
IC50 (Histone deacetylase 1 [1]): > 1000 nM
IC50 [2]: 1 nM
IC50 (EBC-1): 25 nM
IC50 (HCT-116): > 10000 nM

CNC(=O)CCCCCOc1ccc2c(OCCn3nc(-c4cnn(C)c4)ccc3=O)ccnc2c1
IC50 (Histone deacetylase 1 [1]): > 1000 nM
IC50 [2]: 1.2 nM
IC50 (EBC-1): 79 nM
IC50 (HCT-116): > 10000 nM
